Measurements taken from ChEMBL document CHEMBL1140069, “In vitro antifungal activity of polyfunctionalized 2-(hetero)arylquinolines prepared through imino Diels-Alder reactions” (2008).
Converted amounts (≈) assume the structure as drawn.

Key:
Type in all cases: functional
Candida albicans = experiment: Antifungal activity against Candida albicans ATCC 10231 after 48 hrs by broth microdilution technique; conditions: ATCC 10231, 48 h
Method in brief: (§1)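 CLSI broth microdilution: M-27 A2 for yeasts and M-38 A for filamentous fungi. Medium is RPMI-1640 buffered to pH 7.0 with MOPS. Compound is diluted twofold from 250 to 0.98, final DMSO ≤2%. Inoculum is 1–5 × 10³ CFU/mL. Plates are incubated at 35 °C in a moist, dark chamber and read visually at 48 h. MIC100 is the lowest concentration giving total growth inhibition versus drug-free control.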

Nannizzia gypsea = experiment: Antifungal activity against Microsporum gypseum C115 after 48 hrs by broth microdilution technique; method in brief: as §1
Aspergillus fumigatus = experiment: Antifungal activity against Aspergillus fumigatus ATTC 26934 after 48 hrs by broth microdilution technique; method in brief: as §1
Aspergillus flavus = experiment: Antifungal activity against Aspergillus flavus ATCC 9170 after 48 hrs by broth microdilution technique; conditions: ATCC 9170, 48 h; method in brief: as §1
Trichophyton rubrum = experiment: Antifungal activity against Trichophyton rubrum C110 after 48 hrs by broth microdilution technique; conditions: read-out: MIC; method in brief: as §1
Saccharomyces cerevisiae = experiment: Antifungal activity against Saccharomyces cerevisiae ATCC 9763 after 48 hrs by broth microdilution technique; conditions: ATCC 9763, 48 h; method in brief: as §1
[1] = tested on: Trichophyton mentagrophytes; experiment: Antifungal activity against Trichophyton mentagrophytes ATCC 9972 after 48 hrs by broth microdilution technique; conditions: ATCC 9972, 48 h; method in brief: as §1
Aspergillus niger = experiment: Antifungal activity against Aspergillus niger ATCC 9029 after 48 hrs by broth microdilution technique; conditions: ATCC 9029, 48 h; method in brief: as §1
Cryptococcus neoformans = experiment: Antifungal activity against Cryptococcus neoformans ATCC 32264 after 48 hrs by broth microdilution technique; conditions: ATCC 32264, 48 h; method in brief: as §1

| Structure (SMILES) | MIC (Candida albicans) | MIC (Nannizzia gypsea) | MIC (Aspergillus fumigatus) | MIC (Aspergillus flavus) | MIC (Trichophyton rubrum) | MIC (Saccharomyces cerevisiae) | MIC [1] | MIC (Aspergillus niger) | MIC (Cryptococcus neoformans) |
| --- | --- | --- | --- | --- | --- | --- | --- | --- | --- |
| CCc1cccc2c(C)cc(-c3ccncc3)nc12 | > 250 µg/mL | > 250 µg/mL | > 250 µg/mL | > 250 µg/mL | > 250 µg/mL | > 250 µg/mL | > 250 µg/mL | > 250 µg/mL | > 250 µg/mL |
| Clc1ccc2nc(-c3cccs3)ccc2c1 | > 250 µg/mL | > 250 µg/mL | > 250 µg/mL | > 250 µg/mL | > 250 µg/mL | > 250 µg/mL | > 250 µg/mL | > 250 µg/mL | > 250 µg/mL |
| O=[N+]([O-])c1ccc2nc(-c3ccccc3)ccc2c1 | > 250 µg/mL | > 250 µg/mL | > 250 µg/mL | > 250 µg/mL | > 250 µg/mL | > 250 µg/mL | > 250 µg/mL | > 250 µg/mL | > 250 µg/mL |
| COc1ccc2nc(-c3cccs3)ccc2c1 | > 250 µg/mL | > 250 µg/mL | > 250 µg/mL | > 250 µg/mL | > 250 µg/mL | > 250 µg/mL | > 250 µg/mL | > 250 µg/mL | > 250 µg/mL |
| CCc1ccc2nc(-c3cccc([N+](=O)[O-])c3)ccc2c1 | > 250 µg/mL | > 250 µg/mL | > 250 µg/mL | > 250 µg/mL | > 250 µg/mL | > 250 µg/mL | > 250 µg/mL | > 250 µg/mL | > 250 µg/mL |
| Cc1cc(C)c2ccc(-c3ccccc3)nc2c1 | > 250 µg/mL | > 250 µg/mL | > 250 µg/mL | > 250 µg/mL | > 250 µg/mL | > 250 µg/mL | > 250 µg/mL | > 250 µg/mL | > 250 µg/mL |
| Cc1ccc2nc(-c3ccc4c(c3)OCO4)ccc2c1 | > 250 µg/mL | > 250 µg/mL | > 250 µg/mL | > 250 µg/mL | > 250 µg/mL | > 250 µg/mL | > 250 µg/mL | > 250 µg/mL | > 250 µg/mL |
| c1ccc2nc(-c3ccc4c(c3)OCO4)ccc2c1 | > 250 µg/mL | > 250 µg/mL | > 250 µg/mL | > 250 µg/mL | > 250 µg/mL | > 250 µg/mL | > 250 µg/mL | > 250 µg/mL | > 250 µg/mL |
| Clc1ccc2nc(-c3ccccc3)ccc2c1 | > 250 µg/mL | > 250 µg/mL | > 250 µg/mL | > 250 µg/mL | > 250 µg/mL | > 250 µg/mL | > 250 µg/mL | > 250 µg/mL | > 250 µg/mL |
| Oc1ccc2nc(-c3ccccc3)ccc2c1 | > 250 µg/mL | 125 µg/mL (≈ 565 µM) | > 250 µg/mL | > 250 µg/mL | 125 µg/mL (≈ 565 µM) | > 250 µg/mL | 250 µg/mL (≈ 1130 µM) | > 250 µg/mL | > 250 µg/mL |
| COc1ccc2nc(-c3ccco3)ccc2c1 | > 250 µg/mL | 125 µg/mL (≈ 555 µM) | > 250 µg/mL | > 250 µg/mL | 125 µg/mL (≈ 555 µM) | > 250 µg/mL | 125 µg/mL (≈ 555 µM) | > 250 µg/mL | > 250 µg/mL |
| COc1cc(OC)c2nc(-c3ccc4c(c3)OCO4)ccc2c1 | > 250 µg/mL | > 250 µg/mL | > 250 µg/mL | > 250 µg/mL | > 250 µg/mL | > 250 µg/mL | > 250 µg/mL | > 250 µg/mL | > 250 µg/mL |
| c1ccc(-c2ccc3cc4c(cc3n2)OCO4)cc1 | > 250 µg/mL | 250 µg/mL (≈ 1000 µM) | > 250 µg/mL | > 250 µg/mL | 250 µg/mL (≈ 1000 µM) | > 250 µg/mL | 250 µg/mL (≈ 1000 µM) | > 250 µg/mL | 125 µg/mL (≈ 501 µM) |

Results, then the compound that gave them:

| MIC (Candida albicans) | MIC (Nannizzia gypsea) | MIC (Aspergillus fumigatus) | MIC (Aspergillus flavus) | MIC (Trichophyton rubrum) | MIC (Saccharomyces cerevisiae) | MIC [1] | MIC (Aspergillus niger) | MIC (Cryptococcus neoformans) | Structure (SMILES) |
| --- | --- | --- | --- | --- | --- | --- | --- | --- | --- |
| > 250 µg/mL | > 250 µg/mL | > 250 µg/mL | > 250 µg/mL | > 250 µg/mL | > 250 µg/mL | > 250 µg/mL | > 250 µg/mL | > 250 µg/mL | Cc1ccc([N+](=O)[O-])c2c(C)cc(-c3ccncc3)nc12 |
| > 250 µg/mL | 125 µg/mL (≈ 491 µM) | > 250 µg/mL | > 250 µg/mL | 125 µg/mL (≈ 491 µM) | > 250 µg/mL | 125 µg/mL (≈ 491 µM) | > 250 µg/mL | > 250 µg/mL | Nc1cccc(-c2ccc3cc(Cl)ccc3n2)c1 |
| > 250 µg/mL | > 250 µg/mL | > 250 µg/mL | > 250 µg/mL | > 250 µg/mL | > 250 µg/mL | > 250 µg/mL | > 250 µg/mL | > 250 µg/mL | CCc1ccc2ccc(-c3ccc4c(c3)OCO4)nc2c1 |
| > 250 µg/mL | > 250 µg/mL | > 250 µg/mL | > 250 µg/mL | > 250 µg/mL | > 250 µg/mL | > 250 µg/mL | > 250 µg/mL | > 250 µg/mL | COc1ccc2nc(-c3ccc4c(c3)OCO4)ccc2c1 |
| > 250 µg/mL | > 250 µg/mL | > 250 µg/mL | > 250 µg/mL | > 250 µg/mL | > 250 µg/mL | > 250 µg/mL | > 250 µg/mL | > 250 µg/mL | Clc1ccc2nc(-c3ccco3)ccc2c1 |
| > 250 µg/mL | 250 µg/mL (≈ 1120 µM) | > 250 µg/mL | > 250 µg/mL | 250 µg/mL (≈ 1120 µM) | > 250 µg/mL | 250 µg/mL (≈ 1120 µM) | > 250 µg/mL | > 250 µg/mL | Fc1ccc2nc(-c3ccccc3)ccc2c1 |
| > 250 µg/mL | > 250 µg/mL | > 250 µg/mL | > 250 µg/mL | > 250 µg/mL | > 250 µg/mL | > 250 µg/mL | > 250 µg/mL | > 250 µg/mL | O=[N+]([O-])c1cccc(-c2ccc3cc(F)ccc3n2)c1 |
| > 250 µg/mL | > 250 µg/mL | > 250 µg/mL | > 250 µg/mL | > 250 µg/mL | > 250 µg/mL | > 250 µg/mL | > 250 µg/mL | > 250 µg/mL | Cc1cc(-c2ccncc2)nc2c(C(C)C)ccc([N+](=O)[O-])c12 |
| > 250 µg/mL | > 250 µg/mL | > 250 µg/mL | > 250 µg/mL | > 250 µg/mL | > 250 µg/mL | > 250 µg/mL | > 250 µg/mL | > 250 µg/mL | O=[N+]([O-])c1cccc(-c2ccc3cc(Cl)ccc3n2)c1 |
| > 250 µg/mL | 12.5 µg/mL (≈ 57 µM) | > 250 µg/mL | > 250 µg/mL | 25 µg/mL (≈ 114 µM) | > 250 µg/mL | 12.5 µg/mL (≈ 57 µM) | > 250 µg/mL | 250 µg/mL (≈ 1140 µM) | Cc1cc(-c2ccccc2)nc2ccccc12 |
| > 250 µg/mL | 12.5 µg/mL (≈ 41.8 µM) | > 250 µg/mL | > 250 µg/mL | 12.5 µg/mL (≈ 41.8 µM) | > 250 µg/mL | 12.5 µg/mL (≈ 41.8 µM) | > 250 µg/mL | 250 µg/mL (≈ 836 µM) | Cc1cc(-c2cccnc2)nc2ccc(Br)cc12 |
| > 250 µg/mL | 250 µg/mL (≈ 1140 µM) | > 250 µg/mL | > 250 µg/mL | 250 µg/mL (≈ 1140 µM) | > 250 µg/mL | 250 µg/mL (≈ 1140 µM) | > 250 µg/mL | 250 µg/mL (≈ 1140 µM) | Cc1ccc2nc(-c3ccccc3)ccc2c1 |
| > 250 µg/mL | 250 µg/mL (≈ 1070 µM) | > 250 µg/mL | > 250 µg/mL | 250 µg/mL (≈ 1070 µM) | > 250 µg/mL | 250 µg/mL (≈ 1070 µM) | > 250 µg/mL | > 250 µg/mL | CCc1ccc2nc(-c3ccccc3)ccc2c1 |
